Screens as filed in PubChem BioAssay.
Rows were chosen to be rich in hits. Some 3.7% of all compounds tested hit in one or more screens of this group.
hERG protect = hERG rescue from dofetilide block, primary screen, cell-based, CHO-hERG, FluxOR thallium flux, dofetilide IC70. Voltage-gated inwardly rectifying potassium channel KCNH2 (Homo sapiens), Q12809. dofetilide IC70 present. activation (rescue from dofetilide block), less the hit threshold, % at 10 µM. actives 0.51% (n = 310,000). AID 1511, 2009;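 active = activation above the mean of controls blocked by dofetilide plus 5 SD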;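 also: thallium influx through hERG after potassium depolarization seen as dye fluorescence rise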
KCNQ1 pot = potentiators or activators of KCNQ1 channel, primary screen, cell-based, thallium flux, high-throughput; CHO-K1 KCNQ1, thallium flux FluxOR fluorescence; active compounds read high; actives 0.35% (n = 310,000); Potassium voltage-gated channel subfamily KQT member 1 (Homo sapiens), P51787; B-score at 10 µM; AID 2648, 2010;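 active = fluorescence ratio B-score, a plate-corrected score, at least three library SD, with initial intensity B-score within 5 SD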
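Test system: CHO-K1 cells stably expressing KCNQ1 / Medium: assay buffer / Also added: depolarizing K+/Tl+ stimulus, K2SO4 and Tl2SO4 each 12.5 mM in 5x stock / Incubation: 90 min dye loading and 20 min compound exposure, both at room temperature / Signal: thallium influx via FluxOR fluorescence, kinetic imaging / Evaluation: B score of baseline-normalized fluorescence ratio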
KCNK3 block = human KCNK3 channel inhibitors, primary screen, CHO cells, FluxOR thallium flux, B-score | actives 0.84% (n = 340,000) | FluxOR fluorescence; active compounds read low | B-score at 10 µM | AID 602410, 2012;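 active = B-score under library mean minus 4 SD, starting fluorescence ratio at most library mean plus 5 SD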;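 also: more negative B-score means stronger inhibition of thallium flux through KCNK3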
Kir21 block = inhibitors of mouse Kir2.1 inward-rectifier potassium channel; actives 0.85% (n = 310,000); B-score at 10 µM; Inward rectifier potassium channel 2 (Mus musculus), P35561; HEK293-Kir2.1, FluxOR thallium flux fluorescence; active compounds read low; AID 1672, 2009;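 active = fluorescence ratio B-score at or below minus 3 SD of library scores, with starting-brightness B-score within 2 SD, cut at about -4.2 in these data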;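 also: channel flux triggered by added potassium and thallium sulfate stimulus; B-score of peak minus minimum fluorescence over baseline after thallium stimulus; more negative B-score means stronger Kir2.1 block with less thallium influx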
Target sequence (P35561 whole entry, looked up): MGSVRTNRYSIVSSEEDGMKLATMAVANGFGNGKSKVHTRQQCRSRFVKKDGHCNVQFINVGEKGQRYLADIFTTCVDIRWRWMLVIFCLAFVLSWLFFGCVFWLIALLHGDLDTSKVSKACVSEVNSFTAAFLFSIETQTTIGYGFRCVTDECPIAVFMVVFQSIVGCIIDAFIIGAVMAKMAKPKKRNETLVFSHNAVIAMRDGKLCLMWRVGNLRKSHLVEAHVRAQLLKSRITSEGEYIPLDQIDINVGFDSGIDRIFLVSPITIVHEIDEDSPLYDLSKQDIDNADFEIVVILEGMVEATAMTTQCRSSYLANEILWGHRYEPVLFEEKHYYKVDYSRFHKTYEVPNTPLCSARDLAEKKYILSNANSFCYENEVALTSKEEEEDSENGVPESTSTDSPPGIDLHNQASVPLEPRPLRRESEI
KCNK9 inh = KCNK9 potassium channel inhibitors, primary screen, HEK293 cells, thallium flux. Potassium channel subfamily K member 9 (Homo sapiens), Q9NPC2. B-score at 10 µM. FluxOR thallium flux fluorescence; active compounds read low. actives 1.2% (n = 310,000). AID 488922, 2010;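 active = ratio B-score over 3 SD below the library mean, with starting fluorescence within 5 SD of its mean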;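 also: negative B-score means less thallium flux so channel inhibition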
KCNQ1 block = inhibitors of human KCNQ1 channel, primary screen, cell-based, thallium flux, high-throughput. CHO-K1 KCNQ1, FluxOR thallium flux fluorescence; active compounds read high. B-score at 10 µM. actives 1.3% (n = 310,000);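 active = compounds whose thallium flux B-score, printed positive for inhibition, exceeds three library SD while starting fluorescence stays within three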;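 also: channel opened by potassium depolarization with thallium stimulus after 20 min compound exposure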
KCNK9 block conf = KCNK9 potassium channel inhibitors, confirmation, HEK293 cells, thallium flux, duplicate; actives 43% (n = 4,900); shares compounds with KCNK9 inh; FluxOR thallium flux fluorescence; inhibition, % at 10 µM;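 active = thallium signal inhibited by more than 5 SD of the compound-free buffer control wells, on both duplicate plates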
Kir2-1 spec = mouse Kir2.1 channel inhibition, confirmation, selectivity assay for KCNK9 modulator project, cell-based, HEK293, thallium flux | inhibition, % at 10 µM | actives 4% (n = 4,900) | shares compounds with KCNK9 inh | AID 492993, 2010 | Kir2.1 cells, FluxOR thallium flux fluorescence;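 active = thallium signal drop more than 5 SD beyond the mean of the no-compound control wells, seen in both duplicate plates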;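 also: signal is fluorescence rise after thallium addition divided by baseline fluorescence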
KCNK9 uninduced = thallium flux in non-induced HEK293 cells, confirmation, counter-screen for KCNK9 inhibitor project, cell-based, second counter screen, non-induced KCNK9-HEK293. actives 40% (n = 4,900). FluxOR thallium flux. inhibition, % at 10 µM. shares compounds with KCNK9 inh;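 active = thallium signal drop beyond 5 SD of the untreated control mean, on both duplicate plates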
Hits are given with their value; - = inactive; . = not tested or not shown.

SMILES	hERG protect	KCNQ1 pot	KCNK3 block	Kir21 block	KCNK9 inh	KCNQ1 block	KCNK9 block conf	Kir2-1 spec	KCNK9 uninduced
Cc1ccc(S(=O)(=O)CCC(=O)OC2CC(C)OC2=O)cc1 (centres undefined)	.	.	-	.	.	.	.	.	.
COc1ccc(OC(C)C(=O)N(C)Cc2nc(-c3cccc(C)c3)no2)cc1 (centres undefined)	-	-	-	-	-	-	-	-	-
CCCNC(=O)c1c(CSc2ccc(Cl)cc2)noc1C(=O)NCc1ccccc1	-	-	-	-	-	-	-	-	-
CCc1noc(C)c1C(=O)N1CCN(S(=O)(=O)c2ccc(C)cc2C)CC1	-	-	-	-	-	-	.	.	.
O=C(Nc1cccc(-c2nc3ccccc3s2)c1)c1cccs1	-	-	-	-	-10	-	49%	-	26%
O=C(OCC(=O)N1CCCC1)c1cnc(Cl)c(Cl)c1	.	.	-	.	.	.	.	.	.
CC1CC(C)CN(C(=O)CSc2ncnc3sccc23)C1 (centres undefined)	.	.	-	.	.	.	.	.	.
CC1CCCCN1C(=O)COC(=O)CNC(=O)c1ccc(Cl)cc1Cl (centres undefined)	-	-	-	-	-	-	.	.	.
COc1ccc(N2CCN(Cc3cc4c(cc3O)CCC4)CC2)cc1	-	-	-	-	-	-	.	.	.
O=C(NC(=S)Nc1cnc2ccccc2c1)c1ccccc1	-	-	-	-	-	-	.	.	.
C[C@@H](CSc1ccccc1)CN1CC[C@H](NC(=O)OCc2ccccc2)CCC1=O	-	-	-	-	-	-	.	.	.
COc1ccc(NC(=S)N(CCc2c(C)[nH]c3ccc(C)cc23)Cc2ccco2)cc1	-	-	-	-	-	-	.	.	.
CCCN1CCN(C(=O)c2ccc(F)c(S(=O)(=O)N3CCOCC3)c2)CC1	.	.	-	.	.	.	.	.	.
CCOC(=O)c1c(NC(=O)CSc2c[nH]c3ccccc23)sc2c1CCC2	-	-	-	-	-	-	-	-	-
COC(=O)C1CCN(C(=O)COc2ccc(S(=O)(=O)N3CCOCC3)cc2Cl)CC1	.	.	-	.	.	.	.	.	.
CN(CC(=O)Nc1ccc(C#N)cc1)Cc1ccc(Cl)cc1	-	-	-	-	-	-	.	.	.
COc1ccccc1/C=C(/CC(=O)NCc1ccccc1)c1nc2ccccc2s1	-	-	-	-	-9.7	-	70%	-	-
CCOC(=O)c1c(NC(=O)CN2CCN(C(=O)c3ccco3)CC2)sc(C)c1C	-	-	-	-	-	-	.	.	.
COc1ccccc1OC(C)C(=O)Nc1ccccc1C(=O)NCC1CCCO1 (centres undefined)	-	-	-	-	-	-	.	.	.
O=C(NCc1ccccc1)c1onc(CSc2ccccc2)c1C(=O)NCc1ccccc1	-	-	-	-	-	-	-	-	-
Cc1cccc(N(Cc2ccccc2)C(=O)c2cc(S(=O)(=O)N3CCOCC3)ccc2Cl)c1	-	-	-	-	-	-	-	-	-
CC(=O)c1ccc(NC(=O)N2CCCC(C(=O)c3ccc4c(c3)OCO4)C2)cc1 (centres undefined)	-	-	-	-	-	-	.	.	.
CCOC(=O)c1cnn(-c2nc(SC)nc3sc4c(c23)CCCC4)c1N	9.2	12	-	-	-16	-	66%	-	33%
COc1ccc(C(=O)Nn2c(SCc3ccc([N+](=O)[O-])cc3)nc3ccccc3c2=O)cc1	-	-	-	-	-11	-	56%	-	32%
O=C(NCCOC(=O)c1ccccc1)c1ccccc1	.	.	-	.	.	.	.	.	.
SMILES	hERG protect	KCNQ1 pot	KCNK3 block	Kir21 block	KCNK9 inh	KCNQ1 block	KCNK9 block conf	Kir2-1 spec	KCNK9 uninduced
Cc1cc(-c2nn(-c3ccccc3F)cc2CN2CCC(O)CC2)c(C)s1	-	-	-	-	-	-	.	.	.
C/C=C(/CCC1NCCc2c1[nH]c1ccccc21)[Si](C)(C)C (centres undefined)	.	.	-	.	.	.	.	.	.
Cc1cc(C)n(-c2nc3ccccc3nc2N2CCN(C(=O)c3ccccc3)CC2)n1	-	-	-	-	-	-	-	-	-
Cc1cc(C)c(S(=O)(=O)c2ccccc2)c(OC(=O)c2c(Cl)cc(Cl)cc2Cl)n1	-	-	-	-	-10	-	52%	-	32%
CSc1nc(C(=O)N2CCc3c([nH]c4ccccc34)C2c2ccccn2)cs1 (centres undefined)	-	-	-	-	-9.7	-	49%	-	29%
CCc1ccc(C(c2ccc(CC)cc2)C(Cl)Cl)cc1	.	.	-	.	.	.	.	.	.
CC(C)c1ccc(OCC(=O)N2CCc3ccccc3C2)cc1	-	-	-	-	-	-	-	-	-
COc1cccc(-c2ncc3ccccc3c2COC(=O)c2ccc(C(C)(C)C)cc2)c1	.	.	-	.	.	.	.	.	.
CC(O)c1cccc(-c2ccc(CN3C[C@]4(CO)O[C@@H](CO)C[C@@H]4S3(=O)=O)cc2)c1 (some centres undefined)	.	.	-	.	.	.	.	.	.
Cc1cc(C)c(S(=O)(=O)c2c(C)cccc2C)c(OCC(C)C)n1	-	-	-	-	-9.9	-	59%	-	42%
Cc1c(N(C)C)nc2ccccc2c1N	-	-	-	-	-	-	.	.	.
O=C(CN1CCN(c2ncc(C(F)(F)F)cc2Cl)CC1)N1CCN(c2ncc(C(F)(F)F)cc2Cl)CC1	-	-	-	-	-	-	.	.	.
CCN1C(=O)CSC1=Nc1cccc(C(=O)O)c1	-	-	-	-	-	-	.	.	.
Cn1c(N)c(C(=O)COC(=O)Cc2ccc(F)cc2)c(=O)n(C)c1=O	.	.	-	.	.	.	.	.	.
